Source: PubChem BioAssay (several laboratories)
Shown are actives, neighbours in structure and some others; about 12% of the full set was active somewhere.
bCat nuc transl: modulators of beta-catenin nuclear translocation. HeLa beta-catenin nuclear translocation, immunofluorescence imaging. nuclear translocation activity, % at 5 µM. hit rate 0.3% among 190,000;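 active = nuclear translocation activity above 50% at 5 µM, with a well cell count of 50 or more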;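 note: per-cell ratio of nuclear to cytoplasmic median beta-catenin stain intensity; plate controls were DMSO negative control for no effect and GSK-3 inhibitor IX positive control for full effect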
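System: HeLa cells, endogenous beta-catenin; compound dosing: 5 µM primary single dose, 0.1% DMSO, 0.02–20 µM confirmation series; incubation: 24 h compound exposure at 37°C, 5% CO2; signal: beta-catenin immunofluorescence imaging with DAPI; evaluation: % activation, nuclear-to-cytoplasmic median beta-catenin signal ratio per cell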
Dynein cargo inh: dynein cargo transport inhibition; 3617.4 mouse cells, GR-EGFP nuclear translocation imaging; test concentration mostly 20 µM; stimulated with dexamethasone, 1 µM; stronger effect = lower value; z-score, hits read low; hit rate 0.47% among 220,000; AID 1381;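 active = plate z-score of nuclear minus cytoplasmic receptor signal below a set negative limit, without overly bright fluorescence or cell loss, cut at about -3.5 in these data, passing the limit was not always enough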;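 note: z-score of nuclear minus cytoplasmic ring GR-EGFP intensity difference per well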
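medium = tetracycline-free induction medium containing charcoal-stripped FBS | also added = 1.0 µM final dexamethasone stimulus | schedule = 48 h induction, 1 h compound, 30 min dex at 37 °C | technique = fixed, Hoechst-stained cells imaged at 10x for EGFP | measure = GR-EGFP nuclear translocation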
Autophagy HCS: alters autophagy in cells; MEF GFP-LC3 puncta imaging; test concentration mostly 10 µM; calls only at 10 µM (by protocol); hit rate 0.98% among 190,000; AID 463193;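 active = percentage of spot-positive cells more than 3 SD above its plate mean, without a fluorescence outlier flag or 80% toxicity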;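 note: spot-positive cell cutoff set from DMSO-treated cells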
MT stabilize HCS: microtubule stabilizers in HeLa cells; hit rate 0.83% among 200,000; HeLa tubulin immunostaining HCS, 24 h; share of cells brighter than vehicle mean+2SD; AID 2205; % tubulin-high responders, % at 10 µM;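 active = plate Z-score above 3 for both tubulin-high and condensed-nucleus cell shares, with cell loss under 80%, at 10 µM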;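 note: anti alpha tubulin signal scored within the nucleus-defined area of each cell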
L major viab: Leishmania major promastigote growth inhibition. Leishmania major promastigotes, resazurin fluorescence viability. inhibition, % at 10 µM. hit rate 9% among 200,000. AID 1063; in the data active = inhibition above about 50%;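 note: promastigotes grown with compound for 44 hours at 28 °C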
CHOP inhibitor: inhibitors of CHOP induction in ER stress response; CHO-K1 CHOP-promoter luciferase, tunicamycin-induced, 15-18 h; inhibition, % at 10 µM; hit rate 3.8% among 220,000;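 active = compounds that reduced the stress-induced luciferase reporter signal by more than about 70% of percent inhibition, limit read from the data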;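 note: 0% = tunicamycin plus vehicle and 100% = wells without tunicamycin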
* hit, by the source's call; i = inactive; / = not tested or not shown; + = active, no number.

SMILES	bCat nuc transl	Dynein cargo inh	Autophagy HCS	MT stabilize HCS	L major viab	CHOP inhibitor
COc1cccc(OCCCCCN2CCOCC2)c1	-1	-0.35	i	4	99*	5
Cc1ccc(COc2ccc(/C=N/NC(=O)c3nnn(-c4nonc4N)c3COc3ccc(F)cc3)cc2)cc1	2	-0.0064	/	/	/	82*
Cc1ccc(S(=O)(=O)CCC(=O)Nc2cccc([N+](=O)[O-])c2)cc1	-1	-0.61	i	2	1	35
COc1ccc(-c2nn(-c3ccccc3)cc2C(=O)N2c3ccc(C)cc3C3CN(C)CCC32)cc1 (centres undefined)	1	0.51	+	3	59*	57
O=C(NCC1CCCO1)c1ccccn1 (centres undefined)	1	0.31	i	3	-2	-8
COc1ccccc1C1NC(=O)CS1 (centres undefined)	-6	1.4	i	5	-2	12
CCCC(c1nnnn1CS(=O)(=O)c1ccc(C)cc1)N1CCN(c2ccccc2)CC1 (centres undefined)	/	-0.14	i	2	5	34
CC(=O)C1=C(C)NC(=O)CC1c1ccc(F)cc1 (centres undefined)	1	0.11	i	5	-5	4
Cc1ccc(OCC(=O)NCc2cccs2)c([N+](=O)[O-])n1	1	0.68	i	3	3	-7
Nc1nonc1-c1nc2ccccc2n1Cc1ccccc1	/	0.78	+	3	0	/
COc1cc(/C=C/c2ccc3c([N+](=O)[O-])cccc3n2)ccc1OCC(=O)O	0	-0.24	/	/	/	-2
CC(C)C(=O)N=C1SC2CS(=O)(=O)CC2N1Cc1ccc(Cl)cc1 (centres undefined)	-1	0.7	/	/	/	4
CC1CCCCN1C/C=C/c1ccccc1[N+](=O)[O-] (centres undefined)	0	-0.24	i	3	85*	39
Cc1ccccc1Cn1c(=O)n(Cc2ccco2)c(=O)c2ccccc21	-1	-0.42	i	4	27	88*
Cc1ccc(CSc2nc3ccsc3c(=O)n2Cc2ccccn2)cc1	-3	-1.4	i	3	67*	27
O=C(CC1CCS(=O)(=O)C1)Nc1ccc[nH]c1=O (centres undefined)	-1	-0.076	i	4	-2	22
CC1(C)CC2CC(C)(CN2/C=N/c2sc3c(c2C#N)CC(C)(C)NC3(C)C)C1 (centres undefined)	0	-1.5	/	/	/	-16
CC(C)c1ccccc1-n1c(SCC(=O)N2CCc3ccccc3C2)nc2ccccc2c1=O	6	-0.34	i	2	42	46
C/C(CCC12CC3CC(CC(C3)C1)C2)=N\NC(N)=S	/	-0.52	+	0	100*	41
COc1ccc(C(=O)NC(=S)Nc2ccccc2N2CCCCC2)cc1[N+](=O)[O-]	0	-0.35	i	0	99*	18
CCOc1ccc2c(c1)OC(c1ccc(OC)cc1)(C(F)(F)F)NC2=O (centres undefined)	-2	-0.65	i	16	100*	3
CCOc1ccc(NS(=O)(=O)c2cnc(Cl)c(Cl)c2)cc1	4	-0.74	i	16*	-2	15
CCOC(=O)N1CCC(N2Cc3cccc(C(=O)NCc4ccccn4)c3C2=O)CC1	/	-0.51	i	4	-5	-8
Fc1ccccc1Cn1cc(C(=S)N2CCOCC2)c2ccccc21	0	2.1	/	/	/	16
O=C(COC(=O)c1cc(Br)ccc1O)Nc1cc(S(=O)(=O)N2CCCC2)ccc1Cl	0	0.089	i	1	3	3
SMILES	bCat nuc transl	Dynein cargo inh	Autophagy HCS	MT stabilize HCS	L major viab	CHOP inhibitor
COc1ccc(-n2c(=O)c(NC(=O)c3ccccc3)c3n(c2=S)CCCCC3)cc1	0	1.7	+	1	-3	9
O=C(N/N=C/c1c[nH]c2ccccc12)c1ccn[nH]1	-2	-0.89	i	6	-2	-16
CCCc1cc(C(N)=O)c(NC(=O)c2cc(C)on2)s1	0	-0.43	i	4	55*	20
CCN(c1ccccc1)S(=O)(=O)c1ccc(OC)c(NC(=O)Cn2cnc3c2c(=O)n(C)c(=O)n3C)c1	-1	-0.32	i	3	61*	4
Cc1ccc2nc(-c3ccc(NC(=O)CN4CCN(c5ccccn5)CC4)cc3)sc2c1	1	-0.91	/	/	/	24
Cc1nnsc1Sc1ccccc1	0	-1.6	i	3	-4	-2
Nc1nonc1C(=O)NCCNCc1c(OCc2ccccc2F)ccc2ccccc12	-3	-0.66	i	3	8	73*
CCOC(=O)c1c(NC(=O)CCC(=O)N2CCOCC2)sc2c1CC(C)(C)OC2	0	0.49	i	2	97*	12
COc1ccc(Sc2cnn(-c3ccccc3)c(=O)c2Cl)cc1	-1	0.36	i	3	44	66
COCc1c(C#N)c(NCc2cc(OC)c(OC)c(OC)c2)nc(C)c1[N+](=O)[O-]	0	-0.91	/	/	/	28
Cc1cc(Nc2ccccc2)nc2cc(O)ccc12	-2	1.1	i	8	83*	19
CC(C)(C)[C@@H]1C=C(C(=O)Nc2ccccc2)O[C@H](OCc2ccc(CO)cc2)C1	-2	0.1	i	2	99*	-12
N#Cc1c(C(F)(F)F)cc(-c2ccco2)nc1SCc1ccccn1	0	-0.61	+	2	2	42
N#Cc1c(C(F)(F)F)cc(C2CC2)nc1N1CCCC1	3	0.34	i	1	-1	83*
O=C(CCCN1C(=O)c2cccc3cccc(c23)C1=O)NC1CCS(=O)(=O)C1 (centres undefined)	2	0.13	i	2	-2	-14
COc1ccc2c(c1)c(=O)cc(-c1ccccc1)n2C	2	1.8	i	2	0	-13
CSc1ccc(CN(C)Cc2nc3cc(C(F)(F)F)ccc3c(=O)[nH]2)cc1	-2	-0.037	i	4	7	71*
O=C(CSCc1ccc(Cl)cc1)N/N=C/c1ccc(Cl)cc1Cl	2	0.33	i	3	-8	91*
Cc1cc(Cl)cc(Br)c1OCCCN1C(=O)NC(C)(C)C1=O	/	-0.73	i	3	-2	29
COC(=O)c1ccc(COC(=O)C(CCS(C)(=O)=O)N2C(=O)c3ccccc3C2=O)cc1 (centres undefined)	0	-0.29	i	6	-4	12
